Assay outcomes: PubChem BioAssay, several laboratories
FGF22 binding-1 – FGF22 (human) thermal shift binding | recombinant FGF22 thermal shift, SYPRO orange fluorescence; percent of sucrose octasulfate shift, DMSO zero | 340,000 tested, 1.5% active | activity (Tm shift, normalised), % at 9.99 µM | AID 651658 | Q9HCT0;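 active = mean Tm shift, scaled 0 neutral to 100 positive control, at about 1.3% or above, every replicate too, limit read from the data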
DAGLB inh – blocks human DAGLB lipase activity; Q8NCG7; AID 504411; HEK293T DAGLB membrane lysate, EnzChek fluorogenic substrate; 340,000 tested, 0.059% active; inhibition, % at 5.17 µM; in the data active = inhibition above about 34%;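 note: 0% = enzyme with vehicle and 100% = wells lacking enzyme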
VLA-4 inh – inhibition in a human VLA-4 binding assay; P13612; 330,000 tested, 0.2% active; inhibition, % (about 7 µM as worked out from the volumes in the protocol); VLA-4 expressing cells, ligand binding flow cytometry; AID 2557; in the data active = inhibition above about 50%
Target sequence (P13612 whole entry, looked up): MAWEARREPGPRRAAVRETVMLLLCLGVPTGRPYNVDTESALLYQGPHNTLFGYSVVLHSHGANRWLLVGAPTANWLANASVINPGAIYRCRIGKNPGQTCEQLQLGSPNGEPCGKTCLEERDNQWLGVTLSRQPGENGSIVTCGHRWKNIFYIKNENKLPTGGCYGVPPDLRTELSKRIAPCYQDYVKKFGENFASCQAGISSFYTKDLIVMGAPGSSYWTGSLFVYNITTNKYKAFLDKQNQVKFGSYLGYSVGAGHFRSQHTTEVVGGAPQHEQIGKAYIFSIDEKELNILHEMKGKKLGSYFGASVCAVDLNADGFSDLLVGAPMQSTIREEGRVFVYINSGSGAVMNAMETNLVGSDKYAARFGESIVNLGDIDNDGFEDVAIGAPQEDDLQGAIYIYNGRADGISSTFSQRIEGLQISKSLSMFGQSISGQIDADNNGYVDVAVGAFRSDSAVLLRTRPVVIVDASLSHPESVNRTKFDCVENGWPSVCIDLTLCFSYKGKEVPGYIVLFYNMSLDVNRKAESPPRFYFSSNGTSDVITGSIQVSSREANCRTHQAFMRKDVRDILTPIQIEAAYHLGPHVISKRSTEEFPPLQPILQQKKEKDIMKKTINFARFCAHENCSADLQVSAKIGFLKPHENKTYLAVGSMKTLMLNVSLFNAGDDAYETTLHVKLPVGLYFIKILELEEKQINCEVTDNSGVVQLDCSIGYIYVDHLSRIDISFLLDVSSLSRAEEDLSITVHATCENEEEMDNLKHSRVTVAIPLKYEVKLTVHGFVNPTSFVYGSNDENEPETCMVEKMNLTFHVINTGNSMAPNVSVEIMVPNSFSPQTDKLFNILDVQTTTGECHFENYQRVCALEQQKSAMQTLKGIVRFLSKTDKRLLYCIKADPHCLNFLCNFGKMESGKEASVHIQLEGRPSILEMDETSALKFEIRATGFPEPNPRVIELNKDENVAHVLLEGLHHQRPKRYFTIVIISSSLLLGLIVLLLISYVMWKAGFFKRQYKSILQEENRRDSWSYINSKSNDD
ABCB6 inh 2 – inhibitors of human ABC transporter ABCB6; Q9NP58; K562-ABCB6 porphyrin accumulation, flow cytometry, 1 h; stronger effect = lower value; fluorescence ratio to DMSO, % at 10 µM; 360,000 tested, 0.19% active; AID 602162;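 active = fluorescence ratio to DMSO below 75%, the collection mean minus 3 SD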;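 note: signal is porphyrin accumulated inside mitochondria; 100% equals median channel fluorescence of DMSO control wells; lower ratio means ABCB6 inhibition with less porphyrin fluorescence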
Exocytosis inh – lytic granule exocytosis inhibition. TALL-104 LAMP-1 surface exposure, flow cytometry; cells stimulated with thapsigargin and PMA. inhibition, % at 10 µM. 360,000 tested, 0.66% active. AID 651702;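 active = inhibition above about 55%, limit read from the data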
MT1-MMP act inh – inhibitors of human MT1-MMP activation. P50281. HT1080 RFP-PRO-GFP cells, GFP/RFP ratio fluorescence, overnight; percent of plate control window, DMSO zero. GFP/RFP ratio change, % at 20 µM. 360,000 tested, 0.061% active;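 active = GFP/RFP ratio change of at least 30% with cell ATP level not reduced by more than half and red fluorescence within 50% of control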
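Assay system: RFP-PRO-GFP reporter HT1080 cells; read-out basis: GFP/RFP fluorescence ratio; benchmarks: DMSO wells and RFP-L50D-GFP cells; doses: 20 µM single dose, 1% DMSO; schedule: overnight cell settling, then overnight compound exposure, 37 °C, 5% CO2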
FGF22 binding-2 – binds human FGF22 shifting its melting temperature | shares compounds with FGF22 binding-1 | recombinant FGF22 thermal shift, SYPRO orange fluorescence | thermal shift activity, °C (ΔTm) at 38 µM | 1,000 tested, 2% active;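 active = fitted rise in melting shift crosses a set limit at or below the top valid dose tested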
FGF22 TSA DP – binds human FGF22 shifting its melting temperature | 50 tested, under 10 active | shares compounds with FGF22 binding-1 | Tm shift (activity), % at 38 µM | Thermal shift assay, SYPRO orange, melting temperature shift;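 active = compounds whose fitted dose curve of melting temperature shift rises past a set threshold within the tested doses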
TSA no protein – counter-screen for FGF22 binders: compound-only thermal shift, no protein; compound-only SYPRO orange thermal shift counter-screen; AC50, µM (titrated, usually from 38 µM); shares compounds with FGF22 binding-1; AID 743019; 1,000 tested, 2% active;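 active = rising signal whose fitted curve reaches the 0.54 level within the top valid dose, showing a melting point, actives reach about 13 µM in these data; inactive = the rest, including activity in the opposite direction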; note: value is where the raw curve crosses a fixed level and not half-maximal
Starred values were filed as active, the others as inactive; i = inactive; x = not tested or not shown; [ ] = remark or other dose. In the library only some 2% were active in any assay of this set; here they are far more common.

SMILES	FGF22 binding-1	DAGLB inh	VLA-4 inh	ABCB6 inh 2	Exocytosis inh	MT1-MMP act inh	FGF22 binding-2	TSA no protein	others
COc1nc(-c2ccc(Cl)cc2)nnc1C	1.4*	-3.2	0.0	105.0	1.1	3.7	-0.009	i
CCCNC(=O)N[C@@H]1CC[C@@H](CC(=O)N2CCN(C)CC2)O[C@@H]1CO	0.1	x	x	x	x	x	x	x
CC(=O)Nc1ccc(S(=O)(=O)N2CCCC2C(=O)Nc2ccc(F)cc2)cc1 (stereo not given)	-0.2	-1.7	-4.7	98.0	3.0	-3.7	x	x
CCOc1ccccc1NC(=O)CSc1nnc(Cc2cccn2C)n1-c1ccc(F)cc1	-0.2	0.6	-14.0	98.0	1.1	-0.7	x	x
COc1cc2ccccc2cc1C(=O)OCC(=O)c1c(N)n(C)c(=O)n(C)c1=O	17.2*	-1.5	7.2	96.0	1.1	-3.7	0.074	i
Cc1noc(C)c1S(=O)(=O)N(C)C[C@@H]1OCCCC[C@@H](C)Oc2ccc(NC(=O)c3ccccc3)cc2C(=O)N([C@H](C)CO)C[C@@H]1C	-0.5	x	x	x	x	x	x	x
O=C(Nc1ccc(S(=O)(=O)N2CCOCC2)cc1)c1ccc(F)cc1	1.4*	-1.5	18.7	101.0	-1.3	1.8	x	i	FGF22 TSA DP=0.3
O=C(N/N=C/c1ccc[nH]1)c1cc2ccccc2cc1O	1.8*	-0.9	-1.9	96.0	14.9	-0.7	0.084	i
C[C@H]1CN([C@@H](C)CO)C(=O)Cc2cc(NC(=O)Cc3cn(C)c4ccccc34)ccc2O[C@@H]1CN(C)C(=O)Nc1ccc(C(F)(F)F)cc1	0.2	x	x	x	x	x	x	x
CC1(C)CC(=O)C2=C(C1)OC(N)=C(C#N)C2C#Cc1ccccc1 (stereo not given)	x	0.8	11.5	89.0	9.1	-114.9	x	x
COc1ccc2c3c([nH]c2c1)[C@@H](CO)N(C(=O)c1cnccn1)CC31CN(S(C)(=O)=O)C1	-0.3	x	x	x	x	x	x	x
CN1CCN(C(=O)c2ccc(F)c(F)c2)CC1	0.1	0.1	-4.4	100.0	-4.9	-0.8	x	x
CN(C)CCN(Cc1cccs1)c1ccccn1	0.0	1.5	41.2	98.0	-1.4	2.7	x	x
C[C@@H]1CN([C@@H](C)CO)C(=O)c2cccc(NS(=O)(=O)c3cn(C)cn3)c2O[C@H]1CN(C)C(=O)Nc1ccc2c(c1)OCO2	0.2	x	x	x	x	x	x	x
O=C(CNC(=O)c1ccc(S(=O)(=O)N2CCCC2)cc1)N/N=C/c1ccc(F)cc1	1.4*	1.0	30.7	102.0	-5.0	-1.4	-0.03	i
COc1ccc(S(=O)(=O)Nc2cccc3c2O[C@@H](CN(C)C)[C@@H](C)CN([C@H](C)CO)C3=O)cc1	-0.1	x	x	x	x	x	x	x
C[C@H]1CN([C@@H](C)CO)C(=O)Cc2cc(NC(=O)Cn3cnnn3)ccc2O[C@@H]1CN(C)C(=O)Nc1ccc(C(F)(F)F)cc1	-0.3	x	x	x	x	x	x	x
CCCCC[C@H](C)N1C[C@H](COCc2ccccc2)Oc2cc(N3CC[C@H](N(C)C)C3)ccc2S1(=O)=O	-0.6	x	x	95.0	52.9	1.6	x	x
COc1cc2oc(-c3ccc(O)cc3)cc(=O)c2c(O)c1OC	10.1*	-1.3	-6.5	97.0	-2.1	-10.5	-0.085	i
COc1ccc(-c2csc(NC(=O)CN3C(=O)C4CCCCC4C3=O)n2)c(OC)c1 (stereo not given)	1.6*	-0.6	18.8	92.0	-2.4	6.6	-1.59	10.1µM*
O=C(CCNC(=O)c1ccccc1Cl)Nc1nc2ccc(F)cc2s1	2.7*	0.3	-3.7	101.0	-0.8	1.0	0.035	i
COc1ccc(C(=O)Nc2nc(CC(=O)NCCc3ccccc3)cs2)cc1	2.2*	0.0	-10.1	101.0	-3.5	4.0	-0.006	i
COCC(=O)Nc1ccc2c(c1)[C@H]1C[C@H](CC(=O)NCc3cccc(F)c3)O[C@H](CO)[C@H]1O2	-0.1	x	x	x	x	x	x	x
Cc1ccc(S(=O)(=O)N(CC(=O)NCC2CCCO2)c2cccc([N+](=O)[O-])c2)cc1 (stereo not given)	0.1	-2.4	4.7	101.0	15.3	-3.1	x	x
C/C=C/c1ccc2c(c1)O[C@@H](CN(C)C)[C@@H](C)CN([C@@H](C)CO)S2(=O)=O	0.2	x	x	x	x	x	x	x
SMILES	FGF22 binding-1	DAGLB inh	VLA-4 inh	ABCB6 inh 2	Exocytosis inh	MT1-MMP act inh	FGF22 binding-2	TSA no protein	others
Cc1cccc(NC(=O)CSc2nnc(-c3n[nH]c4ccccc34)o2)c1	0.5	-5.8	3.6	96.0	8.0	0.0	x	x
Cc1cc(C)cc(NC(=S)Nc2ccc(Cl)c(Cl)c2)c1	0.8	-0.2	12.9	100.0	-0.7	2.6	x	x
O=S(=O)(NC[C@H]1N[C@H](CO)[C@H]1c1ccccc1)c1ccccc1	2.4*	x	x	x	x	x	0.136	i
C[C@@H]1CN([C@@H](C)CO)S(=O)(=O)c2ccc(C3=CCCC3)cc2O[C@H]1CN(C)Cc1cccnc1	-0.1	x	x	x	x	x	x	x
O=C(COc1ccc(S(=O)(=O)Nc2ccccc2)cc1)NCc1ccncc1	14.3*	-1.3	4.4	99.0	-0.4	-7.9	0.208	i
COc1ccc(CCN(C)C(=O)Cn2c(=O)oc3ccccc32)cc1OC	0.1	0.3	10.3	105.0	-2.8	0.0	x	x
O=C(N/N=C/c1ccc(-c2cccc([N+](=O)[O-])c2)o1)c1ccccc1O	0.1	4.5	-3.2	96.0	-0.6	2.9	x	x
O=C(NN=Cc1ccc(O)cc1O)c1ccccc1NS(=O)(=O)c1cccs1	1.9*	7.7	-9.0	97.0	-1.1	3.3	0.241	i
CCCCN(C(=O)NC(=O)Nc1cc(C)ccc1C)S(C)(=O)=O	0.2	-2.5	36.5	91.0	0.6	2.0	x	x
O=S(=O)(c1cccc2cccnc12)N1CCN(Cc2ccccc2)CC1	1.4*	-0.5	-6.3	99.0	-0.4	4.2	0.175	i
O=C(C1CCOCC1)N1CC2(C1)[C@@H](c1ccccc1)[C@@H](CO)N2Cc1ccccc1F	1.5*	x	x	x	x	x	0.019	i
CCS(=O)(=O)N1CC(=O)N2[C@H](CO)[C@@H](c3ccc(-c4ccccc4F)cc3)[C@@H]2C1	1.3*	x	x	x	x	x	0.046	i
O=S(=O)(Nc1nnc(C(F)(F)F)s1)c1ccc(Cl)cc1	2.6*	10.3	-11.6	99.0	-0.3	-0.3	x	i	FGF22 TSA DP=0.3
CC1(C(=O)O)CCN1C(=O)c1ccccc1F (stereo not given)	21.8*	x	x	107.0	1.5	0.3	0.123	i
O=C(COC(=O)CCCOc1ccc(Cl)cc1Cl)NCc1ccccc1	32.0*	-3.9	2.2	96.0	-0.7	0.9	0.278	i
CSCCC(NS(=O)(=O)c1ccc2c(c1)c(=O)n(C)c(=O)n2C)C(=O)NC1CCN(Cc2ccccc2)CC1 (stereo not given)	0.7	-0.7	-1.8	97.0	-1.5	0.8	x	x
COc1ccc(CCC(=O)OCC(=O)NCc2ccc3c(c2)OCO3)cc1	0.0	-1.5	10.5	95.0	-3.9	-2.2	x	x
